Screens: PubChem BioAssay, several laboratories
DNMT1 block: inhibitors of human DNMT1; P26358; DNMT1 molecular beacon, Hinp1I cleavage, fluorescence; inhibition (reported as % activation of signal), % at 10 µM; 360,000 compounds, 0.83% hits; in the data active = inhibition above about 50%
SUMO1 PPI mod: alters human SUMO1 binding to SIM partners. SUMO1 binding to a labelled peptide, TR-FRET, 1 h. 360,000 compounds, 0.33% hits. inhibition, % at 20 µM. AID 602429; in the data active = inhibition above about 37%
Target sequence (P63165 whole entry, looked up): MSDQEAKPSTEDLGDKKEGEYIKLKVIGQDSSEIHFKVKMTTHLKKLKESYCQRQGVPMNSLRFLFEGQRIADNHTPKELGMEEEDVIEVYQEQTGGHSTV
STEP inh: STEP (human) phosphatase inhibition. recombinant STEP, OMFP fluorogenic substrate, fluorescence. 360,000 compounds, 0.25% hits. AID 588621. inhibition, % at 20 µM;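 active = inhibition at 20 µM, scaled per plate between control wells, above about 37%, limit read from the data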
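Also added – OMFP at 25 µM · Test system – STEP tyrosine phosphatase · Technique – FITC-channel fluorescence of OMFP product · Schedule – 20 min at room temperature, dark · Evaluation – control-normalized % inhibition with plate pattern correction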
LMPTP block: LMPTP (human) inhibition; P24666; recombinant LMPTP-A, OMFP fluorogenic substrate, fluorescence intensity; inhibition, % at 20 µM; 360,000 compounds, 0.22% hits; AID 651560;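 active = compounds that cut the enzyme signal by at least half of the control window in the single-dose screen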
Target sequence (P24666 whole entry, looked up): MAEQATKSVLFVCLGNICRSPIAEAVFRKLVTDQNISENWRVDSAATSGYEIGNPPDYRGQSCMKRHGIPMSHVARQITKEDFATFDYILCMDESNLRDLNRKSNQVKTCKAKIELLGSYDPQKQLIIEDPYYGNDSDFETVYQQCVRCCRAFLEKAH
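test system = LMPTP-A | amount = 0.625 nM LMPTP-A final | reagent = fluorogenic phosphatase substrate OMFP at 400 µM final | incubation = 50 min at room temperature | benchmarks = no-enzyme low control, uninhibited high control | medium = Bis-Tris pH 6.0, DTT, detergent | signal = fluorescence intensity of OMFP turnover product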
Scp-1 inhibitor: inhibitors of human Scp-1 phosphatase | Recombinant Scp1, phosphopeptide, malachite green phosphate absorbance | 340,000 compounds, 0.88% hits | Q9GZU7 | inhibition, % at 20 µM;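 active = inhibition above about 50% at 20 µM, limit read from the data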
Target sequence (Q9GZU7 76-261 limits assumed): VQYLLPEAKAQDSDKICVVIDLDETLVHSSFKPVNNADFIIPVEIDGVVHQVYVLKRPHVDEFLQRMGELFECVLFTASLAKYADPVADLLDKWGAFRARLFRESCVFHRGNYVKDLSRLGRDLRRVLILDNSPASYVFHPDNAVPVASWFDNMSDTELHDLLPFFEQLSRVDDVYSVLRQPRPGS
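System: SCP-1 catalytic domain; Reagent: Phospho 17-mer peptide substrate; Doses: one concentration, 20 µM, with 1.0% DMSO; Incubation: 45 min room-temperature reaction, 5 min colour, 30 min stabiliser; Signal: Phosphate-binding colour reagent, absorbance read at 630 nm.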
GRK2 aptamer HTS: inhibitors of human GRK2 displacing RNA aptamer. P25098. bead flow cytometry, FAM-aptamer displacement from GRK2. inhibition of aptamer binding, % at 10 µM. 330,000 compounds, 0.59% hits. AID 488847;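 active = inhibition of aptamer binding above 40%, roughly 3 SD of noise, on plates passing a quality check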;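 also: median bead fluorescence of bound FAM aptamer so fluorescent compounds give negative values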
Beacon interf DR: counter-screen for DNMT1 inhibitors: spectral interference, dose response; 200 tested, under 10 active; IC50, µM; molecular beacon fluorescence; shares compounds with DNMT1 block; call rule not given here
DNMT1 confirm: DNMT1 inhibition confirmation, single concentration. inhibition, % at 10 µM. shares compounds with DNMT1 block. DNMT1 molecular beacon HinP1I cleavage, fluorescence. 2,300 compounds, 8% hits;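 active = average inhibition of at least 30% in the single-concentration confirmation test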
DNMT1 interf: beacon fluorescence artifact counter-screen; activation (fluorescence interference), % at 10 µM; shares compounds with DNMT1 block; AID 602387; 2,300 compounds, 1% hits; DNMT1 molecular beacon spectral interference counterscreen, fluorescence 485/520;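 active = activation of at least 30% at 10 µM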;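 also: DNMT1 catalytic domain with a HinP1I cleavage step and a FAM/dabcyl DNA beacon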
Large screens that a line does not name were inactive (follow-up assays come after a bar, where shown). Sampled rows, rich in hits. Any-hit rate of the full collection: about 2.2%.

COCCn1c2nc(=O)n(-c3ccccc3)c(=O)c-2nc2ccccc21	DNMT1 block 99 (no result: Scp-1 inhibitor, GRK2 aptamer HTS) | DNMT1 confirm 46 | DNMT1 interf 72
CC(C)N1CCC1(C)C(=O)Nc1nc2ccccc2[nH]1 (stereo not drawn)	none (no result: Scp-1 inhibitor, GRK2 aptamer HTS)
O=C1/C(=C/c2ccco2)SC(=S)N1CC1CCCO1 (stereo not drawn)	DNMT1 block 71.2, STEP inh 47.0, Scp-1 inhibitor 63.2 | DNMT1 confirm inactive | DNMT1 interf inactive
Cc1nn(Cc2ccccc2)c(C)c1NC(=O)CSc1nc(C2CC2)nc2c1cnn2-c1ccccc1	DNMT1 block 58.4 | DNMT1 confirm inactive | DNMT1 interf inactive
CCN(CC)S(=O)(=O)c1ccc(-c2nnc(SCC(=O)N3CCc4ccccc43)o2)cc1	DNMT1 block 54.2 | DNMT1 confirm inactive | DNMT1 interf inactive
Cc1ccc(/C=C2/Sc3ccc(C(=O)N4CCN(c5ccccn5)CC4)cc3NC2=O)cc1	none
Nc1nnnn1/N=C/c1cc(Cl)cc(Cl)c1OCc1ccc(Cl)cc1Cl	DNMT1 block 59 | DNMT1 confirm inactive | DNMT1 interf inactive
O=C(Nc1ccc(N2CCCC2)cc1)C(c1ccccc1)c1ccccc1	DNMT1 block 73 | DNMT1 confirm inactive | DNMT1 interf inactive
CCc1nc(Nc2ccncc2)c2oc3ccccc3c2n1	DNMT1 block 51 | DNMT1 confirm inactive | DNMT1 interf inactive
Cc1ccc(C2(C(F)(F)F)NC(=O)N3CCN=C3S2)cc1 (stereo not drawn)	DNMT1 block 95 | DNMT1 confirm inactive | DNMT1 interf inactive
COc1cccc(-c2cnc(C(O)c3ccc(Cl)cc3C)[nH]2)c1 (stereo not drawn)	none (no result: Scp-1 inhibitor, GRK2 aptamer HTS)
NC(=S)NN=C1CSSC1	none (no result: Scp-1 inhibitor, GRK2 aptamer HTS)
Cc1c(NS(=O)(=O)c2cccc(C(=O)NCc3ccco3)c2)c(=O)n(-c2ccccc2)n1C	DNMT1 block 78.0 (no result: GRK2 aptamer HTS) | DNMT1 confirm inactive | DNMT1 interf inactive
S=c1[nH]nc(-c2cc(-c3ccccc3)n[nH]2)n1/N=C/C=C/c1ccco1	DNMT1 block 62 | DNMT1 confirm inactive | DNMT1 interf inactive
O=C1NC(c2cccs2)Nc2ccccc21 (stereo not drawn)	DNMT1 block 64 | DNMT1 confirm inactive | DNMT1 interf inactive
CC(C)NC(=O)C1(C)CN(S(C)(=O)=O)CC(=O)N1Cc1cccs1 (stereo not drawn)	none (no result: DNMT1 block, STEP inh, Scp-1 inhibitor, GRK2 aptamer HTS)
O=C(NCC1CCCCC1)c1csc([C@@H]2C[C@H](O)[C@@H](CO)O2)n1	none (no result: Scp-1 inhibitor, GRK2 aptamer HTS)
Nc1ncnc2c1ncn2[C@@H]1O[C@H](CNC(=O)[C@@H](N)Cc2ccc(C(=O)c3ccccc3)cc2)[C@@H](O)[C@H]1O	none (no result: Scp-1 inhibitor, GRK2 aptamer HTS)
O=C1NN(c2ccccc2)C(=O)/C1=C/c1ccc(Sc2cccc3ccccc23)o1	DNMT1 block 66 | Beacon interf DR inactive | DNMT1 confirm 69 | DNMT1 interf inactive
Cc1ccc(S(=O)(=O)N(CC(=O)N/N=C/c2ccco2)Cc2ccccc2)cc1	none
CCC[C@H]1NC(=O)[C@H](C)N(C)C(=O)C(C)(C)C(=O)C(C)NC(=O)[C@H](Cc2ccc(OC)cc2)N(C)C(=O)[C@H](C(C)C)N(C)C(=O)CNC(=O)[C@H](CC(C)C)N(C)C(=O)CNC(=O)[C@H]([C@@H](C)CC)OC(=O)[C@H]1C (stereo partly drawn)	none (no result: DNMT1 block, SUMO1 PPI mod, STEP inh, LMPTP block)
CCCCC(CC)C1OCC(C[N+]2(C)CCOCC2)O1 (stereo not drawn)	none
COc1ccccc1C1C2=C(CC(C)(C)CC2=O)N(CC(=O)O)C2=C1C(=O)CC(C)(C)C2	DNMT1 block 52 | DNMT1 confirm inactive | DNMT1 interf inactive
O=C(CCN1C(=O)/C(=C\C=C\c2ccccc2)SC1=S)Nc1ccccc1C(=O)O	DNMT1 block 75 | DNMT1 confirm inactive | DNMT1 interf inactive
Cc1nc(NCc2ccc3c(c2)OCO3)c2nnn(Cc3ccccc3)c2n1	DNMT1 block 54.8 | DNMT1 confirm inactive | DNMT1 interf inactive
C[C@@H]1CCCCO[C@@H](CN(C)C(=O)CCCN(C)C)[C@@H](C)CN([C@H](C)CO)C(=O)c2cc(N(C)C)ccc2O1	none (no result: Scp-1 inhibitor, GRK2 aptamer HTS)
O=c1cc(CCl)nc2sc3ccccc3n12	DNMT1 block 62 | DNMT1 confirm inactive | DNMT1 interf inactive
CC(C)[C@@H]1CC[C@@H](C)C[C@H]1O	none (no result: Scp-1 inhibitor, GRK2 aptamer HTS)
CCS(=O)(=O)N1CCC2(CC1)OCCN2S(=O)(=O)c1ccccc1	none (no result: Scp-1 inhibitor, GRK2 aptamer HTS)
CCOC(=O)C1=C(C)N=c2s/c(=C\c3ccc(OCC(=O)O)cc3)c(=O)n2C1c1ccc(Cl)cc1 (stereo not drawn)	none
CC(C)Cn1cc(-c2cccc3nccn23)cn1	none (no result: Scp-1 inhibitor, GRK2 aptamer HTS)
Cc1cccc(NC(=S)N(C)C)c1C	none
C[C@H](CO)N1C[C@H](C)[C@@H](CN(C)Cc2cccc(F)c2)Oc2cc(-c3cccc(C#N)c3)ccc2S1(=O)=O	none (no result: Scp-1 inhibitor, GRK2 aptamer HTS)
Oc1[nH]c2ccccc2c1N=Nc1ccc(F)cc1	DNMT1 block 63 | Beacon interf DR 20 | DNMT1 confirm 31 | DNMT1 interf inactive
Cc1cccc(C)c1Cn1c(C)c(C(=O)NCc2ccc([N+](=O)[O-])cc2)sc1=O	none (no result: Scp-1 inhibitor, GRK2 aptamer HTS)
Cc1ccc(C2(C(F)(F)F)NC(=O)N3CCCN=C3S2)cc1 (stereo not drawn)	none
CC(/C=C1\N=C(SCc2ccccc2)SC1=O)=C\c1ccccc1	DNMT1 block 80.0 | DNMT1 confirm inactive | DNMT1 interf inactive
O=c1oc2c(O)cccc2cc1-c1nc2ccccc2[nH]1	DNMT1 block 63, LMPTP block 66 | DNMT1 confirm inactive | DNMT1 interf inactive
Cc1ccc(C)c(OCC(=O)N/N=C/c2c(C)nn(-c3ccccc3)c2Cl)c1C	DNMT1 block 53 | DNMT1 confirm inactive | DNMT1 interf inactive
Nc1[nH]nc2nc3ccccc3cc12	none
O=C(CCN1C(=O)/C(=C/c2ccco2)SC1=S)Nc1ccc(O)cc1C(=O)O	DNMT1 block 71.2, SUMO1 PPI mod 40.3, Scp-1 inhibitor 63.7 | DNMT1 confirm inactive | DNMT1 interf inactive
COc1ccccc1CNC(=O)C1CCCN(S(=O)(=O)c2cccc3nonc23)C1 (stereo not drawn)	none
CCCC(=O)N1CCCC1(C)C(=O)Nc1cc(OC)c(OC)c(OC)c1 (stereo not drawn)	none (no result: Scp-1 inhibitor, GRK2 aptamer HTS)
O=C(O)Cc1c[nH]c2cccc(O)c12	DNMT1 block 74 | Beacon interf DR inactive | DNMT1 confirm 36 | DNMT1 interf inactive
CCC(=O)Nc1ccc2c(c1)OC[C@@H](C)N(Cc1ccccc1F)C[C@@H](C)[C@@H](OC)CN(C)C2=O	none (no result: DNMT1 block, STEP inh, Scp-1 inhibitor, GRK2 aptamer HTS)
